The RNAGym collection of RNA variant scans (doi:10.1126/science.aae0568)
Fewer inactive variants are shown than the library holds.

B1: tRNA (parent)
chain: GUUCCGUUGGCGUAAUGGUAACGCGUCUCCCUCCUAAGGAGAAGACUGCGGGUUCGAGUCCCGUACGGAACG

Variants of: B1
Experiment: yeast fitness relative to wild type (ratio to wild type); higher = fitter; tRNA-Arg(CCU), competitive growth, 37 C, YPD
In short: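 The tRNA-Arg(CCU) gene variants were made by chemical synthesis with a 3% per-site mutation rate at 69 sites and inserted at the native genomic locus of Saccharomyces cerevisiae. After pooling, the strains were competed in YPD at 37°C for 24 hours in six parallel replicates. Gene amplicons from the start population and each end population were read by 100-nucleotide paired-end sequencing, and Darwinian fitness relative to wild type was taken from genotype frequency changes. Genotypes needed ≥ 100 starting reads, and estimates < 0.5 were set to 0.5.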

Variant | yeast fitness
U3A C31A C34A A37C | 0.661
U3A A15G U35C G52A G58C C66U | ≤ 0.5
U2G U19A C46U | ≤ 0.5
U2G U19C G48C G52C C62G | ≤ 0.5
U2G G67A | 0.901
U2G G67C | 0.759
U2G G67U | 0.821
U3A C4A U8C C29G A37C A70C | ≤ 0.5
U2G U19A U53C G67A | 0.563
U3A C4A U16A C30G U53C G67U | ≤ 0.5
U3A C4A U16A C30G U53C G67A | 0.604
U3A C31U G63C G67C A69U | 0.558
U2G U26A U54A | ≤ 0.5
U3A C27U A36G A70U | 0.729
U3A A20C A21G C61A | 0.514
U3A A14G G23C A70C | 0.573
U3A C22G C24U G39A | ≤ 0.5
U3A A37U A42G | ≤ 0.5
U3A C5U A43G | 0.607
U3A C31A C34A A37C G68C | ≤ 0.5
U3A C27G C31U C33U A42C | ≤ 0.5
U2G U28A U32C C49G G52A | ≤ 0.5
U3A C31U A45U G68C | ≤ 0.5
U3A C4A U16A A36C G48A G67A | ≤ 0.5

Variant | yeast fitness
U3A C22G C29G C46U A70U | ≤ 0.5
U3A A21C C49G | ≤ 0.5
U3A A21G C66U A70C | 0.794
U3A A15U | 0.695
U3A A14U C46U U53A | ≤ 0.5
U3A A43C C46A G48C | 0.57
U3A C29G G52A C66G | ≤ 0.5
U3A C24U A40U G48A | ≤ 0.5
U3A C5G G67C | 1
U3A C31U U53A | 0.518
U3A C31G A43U C60G A65C G67C | 0.664
U2G U16C C27U U35C | ≤ 0.5
U3A C30G C55U | 0.673
U3A C24A C27U G56C C66U | ≤ 0.5
U3A C30G C31U C61U | ≤ 0.5
U3A A14C C46G | ≤ 0.5
U3A A14C C46U | ≤ 0.5
U3A A21G A45G A69C | 0.726
U3A A14U A37G A57C | ≤ 0.5
U3A A15G U47G | 0.794
U3A A14C C34A G52A A70G | 0.673
U3A C11U A20C U32A C62U G63A | ≤ 0.5
U3A C33U A45C | ≤ 0.5
U3A C31U A36C | 0.571

Variant | yeast fitness
U3A C11A C33U C60U A65U | ≤ 0.5
U3A C29G A57G | ≤ 0.5
U3A C22G C29U G63C C66U | ≤ 0.5
U3A C4U U7A C24U U35C C49U C61G | ≤ 0.5
U2G U7C A37C U59C | ≤ 0.5
U3A C29U U59G C66U | ≤ 0.5
U3A C4A U16G G58C | ≤ 0.5
U3A A36G A70C | 0.991
U3A A37G G41A | ≤ 0.5
U3A C4A U8C C29G C33G A42G G48A | ≤ 0.5
U3A A57G A69U | 0.983
U3A C5A G12C G25A C30U | ≤ 0.5
U3A C11G G23C | 0.501
U3A A14G G58C | 0.753
U3A C4G G9A C11G U53A C66U | ≤ 0.5
U3A C24U G39A | ≤ 0.5
U3A C30G G38C | 0.987
U3A C11A C29U A57C | ≤ 0.5
U3A A57C | 0.714
U3A C22U | 0.738
U3A C22G C27G U59G A69G | ≤ 0.5
U3A C30U A42G | 0.757
U3A A37G A42G G50A C55U U64C | ≤ 0.5
U3A C4U A70G | 0.59

Variant | yeast fitness
U3A A40U G56A | ≤ 0.5
U3A A20C U32A | ≤ 0.5
U3A C30U A43C | 0.554
U3A A42G C66U | 0.595
U3A A15U U28G C55A A70U | 0.779
U3A C11G G17C C24G C46A | ≤ 0.5
U3A C5G A21U C22U U32A C49G | 0.599
U3A A15C C66U | 0.659
U2G U64C | 0.841
U3A C11U C29A A42G | 0.629
U3A C24G U47C A57U | ≤ 0.5
U3A C4U G25C G48A | ≤ 0.5
U3A C11G A14C C24G C31A | ≤ 0.5
U3A C22G C29U | 0.55
U3A C5A G6C A15G U16A U26G | 0.512
U3A A21C A36U G58A | ≤ 0.5
U3A A40G C49U | 0.54
U3A C11G G17C C24G C46A A65U | ≤ 0.5
U3A C22G G48A | 0.544
U3A C5G C55U G67C | 0.599
U3A A14G C24G C29A G50C A57C | ≤ 0.5
U3A C34A C60U | ≤ 0.5
U2G U59A | 0.851
U2G U59C | 0.848

Variant | yeast fitness
U3A A45C C62G | ≤ 0.5
U3A A20G A43U C55G C61U | ≤ 0.5
U3A C31U G52A | 0.614
U3A C4A U16A C30G U53C C66U A70G | ≤ 0.5
U3A C30U C31U G52A | ≤ 0.5
U3A A21C C24G C61U | ≤ 0.5
U3A C27U A36G | 0.594
U2G U35A A40U A57U | ≤ 0.5
U3A C30G C31U G67C | ≤ 0.5
U3A C30G G38C A69C | 0.671
U3A A20G C24U C55G C61U | ≤ 0.5
U3A C30U G52A | ≤ 0.5
U3A A70U | 0.86
U3A A70C | 0.988
U3A A15G U35C G52A | 0.525
U3A A40G A57C A69C | ≤ 0.5
U2G U13C A21G U35A | ≤ 0.5
U2G U8A G23A U26G A43G U54C C55A | ≤ 0.5
U2G U13A G58A | 0.585
U3A C27U C55A | 0.535
U2G G68U | 0.835
U3A C11U C29A A42G A57C | ≤ 0.5
U2G U7C U28A | ≤ 0.5
U2G U26A A43G G44C U53C | ≤ 0.5

Variant | yeast fitness
U3A C4U G44C | 0.638
U3A C4G U8A G50A A57C A70U | 0.548
U3A A14C A20C U28A C29G U32C G39A A57C | ≤ 0.5
U2G U13A U16A C29G | ≤ 0.5
U3A A40C U47A G68C | ≤ 0.5
U2G U8C | 0.891
U3A C22A C33A A36U U53A U54A | ≤ 0.5
U3A A36G G56A A65C A69C | ≤ 0.5
U3A A20U C29G C49G G63C | ≤ 0.5
U3A C33U U59C | ≤ 0.5
U3A A37U G38C | ≤ 0.5
U3A A21C C24G C62G A70G | ≤ 0.5
U2G U3A C5U U7C U8A A20C U35C A37U A57C | 0.565
U3A A20G A36C G51C | ≤ 0.5
U3A C29G A40U G41C A42C | ≤ 0.5
U3A A69C | 0.919
U3A A21C C24G | 0.507
U3A C11G A14C C24G | 0.653
U3A C4A U8C C31U A37U G48C C66U | ≤ 0.5
U3A A15G U19A G41A | ≤ 0.5
U3A C30G C33U | 0.536
U3A A21G C31A G48C | ≤ 0.5
U2G U7G C60U C61A G67C | ≤ 0.5
U3A A21C C24G C49U A65C | ≤ 0.5

Variant | yeast fitness
U3A C24U C30U | ≤ 0.5
U3A C24U A40U G50C A70U | ≤ 0.5
U3A A21G C46A | 0.695
U3A A20U A37G | 0.608
U3A C4U C11U G48C | 0.532
U3A A21C G25U A43C | ≤ 0.5
U2G U7C | 0.772
U3A C24U | 0.765
U3A C24G | 0.645
U3A A14G C24G A42C | 0.54
U3A A36G | 0.868
U3A C5G C29G A36C C49U U53G | ≤ 0.5
U3A C4A U16A C30G U53C C66A | ≤ 0.5
U3A C46A | 1.05
U3A C4A A20C C29A | ≤ 0.5
U2G U13C A21G U35A C55U A65G | ≤ 0.5
U3A C31U A36C A65U | ≤ 0.5
U3A A40G | 0.888
U3A A40C | 0.635
U3A C4U U7A C24U C46G A65G | ≤ 0.5
U3A A21U C49A | ≤ 0.5
U3A A20G G44A C49A U59A | ≤ 0.5
U3A A20G | 1
